Source: ChEMBL document CHEMBL1921774, “Evaluation of 18F-labeled benzodioxine piperazine-based dopamine D4 receptor ligands: lipophilicity as a determinate of nonspecific binding” (J Med Chem, 2011)
The source made the active and inactive calls. No cut-off for these calls is given here.

Columns and labels:
[1] = Octanol-buffer partition coefficient, log P of the compound at pH 7.4 by shake flask method
D(2) dopamine receptor [2] = target: T1, D(2) dopamine receptor (Homo sapiens, UniProt P14416); experiment: Displacement of [3H]spiperone from human dopamine D2long receptor expressed in CHO cells; type: cell-based
T1 sequence (P14416 whole entry): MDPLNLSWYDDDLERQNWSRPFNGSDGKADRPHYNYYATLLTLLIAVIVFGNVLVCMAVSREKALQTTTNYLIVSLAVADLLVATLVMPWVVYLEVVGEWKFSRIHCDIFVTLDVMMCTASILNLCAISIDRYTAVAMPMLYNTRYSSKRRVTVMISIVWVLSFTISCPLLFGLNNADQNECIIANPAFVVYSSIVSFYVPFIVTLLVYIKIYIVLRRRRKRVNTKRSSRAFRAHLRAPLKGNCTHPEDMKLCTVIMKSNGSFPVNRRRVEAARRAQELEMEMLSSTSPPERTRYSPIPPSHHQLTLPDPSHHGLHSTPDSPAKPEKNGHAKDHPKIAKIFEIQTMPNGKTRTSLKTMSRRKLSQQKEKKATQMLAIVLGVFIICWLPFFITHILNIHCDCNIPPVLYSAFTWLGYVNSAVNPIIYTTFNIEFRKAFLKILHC
In short: (§1)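 Membranes from CHO cells stably expressing each receptor, 2–6 μg protein per tube, competed against [³H]spiperone at 0.2 nM final. Competition curves were analyzed by nonlinear regression to give Ki.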

D(3) dopamine receptor = D(3) dopamine receptor (Homo sapiens, UniProt P35462); experiment: Displacement of [3H]spiperone from human dopamine D3 receptor expressed in CHO cells; type: cell-based; in short: as §1
Chain of D(3) dopamine receptor (P35462 whole entry): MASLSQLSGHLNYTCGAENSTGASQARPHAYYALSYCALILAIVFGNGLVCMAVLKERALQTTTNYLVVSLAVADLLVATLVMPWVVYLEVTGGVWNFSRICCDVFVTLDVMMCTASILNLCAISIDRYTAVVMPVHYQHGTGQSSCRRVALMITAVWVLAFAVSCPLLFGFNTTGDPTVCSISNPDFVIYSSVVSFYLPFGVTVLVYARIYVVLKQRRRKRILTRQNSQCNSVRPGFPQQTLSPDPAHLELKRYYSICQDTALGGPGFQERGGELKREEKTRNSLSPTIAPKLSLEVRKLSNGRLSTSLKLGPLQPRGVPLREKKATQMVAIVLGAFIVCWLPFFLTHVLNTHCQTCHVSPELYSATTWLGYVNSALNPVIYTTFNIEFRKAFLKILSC

D(1A) dopamine receptor = D(1A) dopamine receptor (Sus scrofa, UniProt P50130); experiment: Displacement of [3H]SCH23390 from dopamine D1 receptor in porcine striatal membranes
Chain of D(1A) dopamine receptor (P50130 whole entry): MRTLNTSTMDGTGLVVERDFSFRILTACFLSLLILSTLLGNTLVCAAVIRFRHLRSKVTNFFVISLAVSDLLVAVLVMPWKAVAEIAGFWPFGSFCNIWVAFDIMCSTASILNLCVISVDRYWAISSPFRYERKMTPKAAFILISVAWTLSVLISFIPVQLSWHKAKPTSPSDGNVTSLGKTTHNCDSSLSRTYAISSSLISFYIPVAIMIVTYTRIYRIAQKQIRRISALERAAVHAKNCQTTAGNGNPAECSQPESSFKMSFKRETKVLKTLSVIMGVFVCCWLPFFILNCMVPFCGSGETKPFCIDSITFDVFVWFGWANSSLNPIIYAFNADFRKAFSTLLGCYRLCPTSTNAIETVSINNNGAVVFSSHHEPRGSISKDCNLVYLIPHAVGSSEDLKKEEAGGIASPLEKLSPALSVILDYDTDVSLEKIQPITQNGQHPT

Homo sapiens [3] = organism: Homo sapiens; experiment: Selectivity ratio of Ki for human dopamine D2long receptor to Ki for human dopamine D4.4 receptor
[4] = Lipophilicity, log P of the compound at pH 7.4 by HPLC method; conditions: buffer
CHO10001 = experiment: Neutral antagonist activity at human dopamine D4.2 receptor expressed in CHO10001 cells assessed as inhibition of [3H]thymidine incorporation relative to quinpirole; type: functional, cell-based
In short: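 Growing D4.2-expressing CHO10001 cells were stimulated with test compound and given 0.02 μCi [³H]thymidine per well; incorporation was measured. Data from four dose-response experiments were normalized and pooled to give means per concentration, and compared with the full agonist quinpirole.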

Homo sapiens [5] = organism: Homo sapiens; experiment: Selectivity ratio of Ki for human dopamine D3 receptor to Ki for human dopamine D4.4 receptor
[6] = Displacement of [3H]WAY100635 from 5-HT1A receptor in porcine cortical membranes
[7] = target: 5-hydroxytryptamine receptor 2A (Sus scrofa, UniProt P50129); experiment: Displacement of [3H]ketanserin from 5-HT2 receptor in porcine cortical membranes; type: cell membranes
Chain of 5-hydroxytryptamine receptor 2A (P50129 whole entry): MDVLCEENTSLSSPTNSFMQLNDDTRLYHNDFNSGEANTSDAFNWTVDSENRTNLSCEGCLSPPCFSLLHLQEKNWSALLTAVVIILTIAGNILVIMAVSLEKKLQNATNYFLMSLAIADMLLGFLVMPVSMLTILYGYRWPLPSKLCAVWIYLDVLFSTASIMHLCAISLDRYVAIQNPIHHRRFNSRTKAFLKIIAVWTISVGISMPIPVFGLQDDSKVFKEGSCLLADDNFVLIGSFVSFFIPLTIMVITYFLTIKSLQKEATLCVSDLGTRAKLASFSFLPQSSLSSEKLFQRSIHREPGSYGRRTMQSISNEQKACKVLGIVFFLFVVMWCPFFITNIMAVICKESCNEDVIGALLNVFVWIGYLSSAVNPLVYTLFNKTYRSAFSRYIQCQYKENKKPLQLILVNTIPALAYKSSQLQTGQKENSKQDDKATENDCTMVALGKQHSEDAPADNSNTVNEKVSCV
In short: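 Porcine cerebral cortex homogenate, 110 μg/mL protein per tube, with 0.5 nM [³H]ketanserin. Protein was measured by Lowry. Competition curves were fitted by nonlinear regression.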

Homo sapiens [8] = organism: Homo sapiens; experiment: Selectivity ratio of Ki for human dopamine D2short receptor to Ki for human dopamine D4.4 receptor
D(4) dopamine receptor = target: T2, D(4) dopamine receptor (Homo sapiens, UniProt P21917); experiment: Displacement of [3H]spiperone from human dopamine D4.4 receptor expressed in CHO cells; type: cell-based; in short: as §1
T2 sequence (P21917 whole entry): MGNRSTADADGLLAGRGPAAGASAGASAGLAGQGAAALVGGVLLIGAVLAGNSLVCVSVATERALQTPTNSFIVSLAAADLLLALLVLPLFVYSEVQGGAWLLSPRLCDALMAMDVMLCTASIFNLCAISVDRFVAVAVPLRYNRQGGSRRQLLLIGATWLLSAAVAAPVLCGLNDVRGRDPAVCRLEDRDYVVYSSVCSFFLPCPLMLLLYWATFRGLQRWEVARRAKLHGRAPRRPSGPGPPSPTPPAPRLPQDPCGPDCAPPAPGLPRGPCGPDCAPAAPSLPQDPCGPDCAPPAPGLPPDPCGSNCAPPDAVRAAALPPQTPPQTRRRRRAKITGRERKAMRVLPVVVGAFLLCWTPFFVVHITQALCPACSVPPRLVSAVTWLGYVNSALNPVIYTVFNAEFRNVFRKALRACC

D(2) dopamine receptor [9] = target: T1, D(2) dopamine receptor; experiment: Displacement of [3H]spiperone from human dopamine D2short receptor expressed in CHO cells; type: cell-based; in short: as §1
[10] = Displacement of [3H]prazosin from adrenergic alpha1 receptor in porcine cortical membranes; type: cell membranes, Sus scrofa
In short: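 Porcine cerebral cortex homogenate, 40 μg/mL protein per tube, with 0.2 nM [³H]prazosin. Protein was measured by Lowry. Competition curves were fitted by nonlinear regression.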

[11] = target: T3, D(4) dopamine receptor (Rattus norvegicus) (UniProt P30729); experiment: Binding affinity to dopamine D4 receptor in Wistar rat cortex at 5 nmol/L measured after 30 mins; conditions: tested as the 18F-labelled form
T3 sequence (whole entry): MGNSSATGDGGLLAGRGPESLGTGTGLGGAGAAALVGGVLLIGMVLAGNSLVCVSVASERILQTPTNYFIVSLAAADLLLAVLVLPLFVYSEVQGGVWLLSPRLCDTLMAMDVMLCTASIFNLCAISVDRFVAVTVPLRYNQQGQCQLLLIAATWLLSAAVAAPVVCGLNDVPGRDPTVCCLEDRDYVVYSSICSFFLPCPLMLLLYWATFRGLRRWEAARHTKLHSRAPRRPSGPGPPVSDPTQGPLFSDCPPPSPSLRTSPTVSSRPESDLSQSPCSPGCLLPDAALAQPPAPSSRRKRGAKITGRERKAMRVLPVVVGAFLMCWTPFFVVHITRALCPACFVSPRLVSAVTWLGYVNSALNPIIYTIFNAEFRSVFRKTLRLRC
In short: (§2)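 Horizontal 20 μm cryostat sections of brains from Wistar rats (4–6 months, 230–250 g) were used. After a 10 min preincubation in 50 mmol/L Tris-HCl pH 7.4 at 22 °C, slices were incubated 30 min with ¹⁸F-radioligand (5 nmol/L, or 10 nmol/L for one tracer). Nonspecific binding was taken with 10 μmol/L spiperone or cold standard; total binding had DMSO alone. Regions were assigned by cresyl violet staining.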

[12] = target: T3, D(4) dopamine receptor (Rattus norvegicus); experiment: Binding affinity to dopamine D4 receptor in Wistar rat striatum at 5 nmol/L after 30 mins using cresyl violet staining by In vitro autoradiography in presence of 10 uM non-radiolabeled compound; conditions: tested as the 18F-labelled form; in short: as §2
[13] = target: T3, D(4) dopamine receptor (Rattus norvegicus); experiment: Binding affinity to dopamine D4 receptor in Wistar rat hippocampus at 5 nmol/L after 30 mins using cresyl violet staining by In vitro autoradiography in presence of 10 uM non-radiolabeled compound; type: tissue-based; conditions: tested as the 18F-labelled form; in short: as §2
[14] = target: T4, D(4) dopamine receptor (Mus musculus) (UniProt P51436); experiment: Binding affinity to dopamine D4 receptor in NMRI mouse hippocampus cornu ammonis 3 at 20 nmol/L after 30 mins using cresyl violet staining by In vitro autoradiography in presence of 10 uM non-radiolabeled compound; type: tissue-based; conditions: tested as the 18F-labelled form
T4 sequence (whole entry): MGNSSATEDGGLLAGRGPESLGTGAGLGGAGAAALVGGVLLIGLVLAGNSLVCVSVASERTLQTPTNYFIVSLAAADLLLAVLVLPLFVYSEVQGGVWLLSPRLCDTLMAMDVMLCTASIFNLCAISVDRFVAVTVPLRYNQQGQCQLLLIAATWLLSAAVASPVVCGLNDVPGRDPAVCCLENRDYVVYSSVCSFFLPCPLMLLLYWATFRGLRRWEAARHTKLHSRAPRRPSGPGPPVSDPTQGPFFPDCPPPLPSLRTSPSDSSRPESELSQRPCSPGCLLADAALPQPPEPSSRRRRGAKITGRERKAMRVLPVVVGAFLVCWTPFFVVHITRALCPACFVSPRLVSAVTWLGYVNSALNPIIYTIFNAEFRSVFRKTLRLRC
In short: (§3)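 Sagittal brain slices from female NMRI mice (2–6 months) were preincubated 10 min in 50 mmol/L Tris-HCl pH 7.4 at 22 °C. They were then incubated 30 min with 20 nmol/L [¹⁸F]-ligand plus 10 μmol/L displacer (spiperone or cold standard), or with DMSO alone for total binding. After the ¹⁸F had decayed, regions were identified by cresyl violet staining.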

[15] = target: T4, D(4) dopamine receptor (Mus musculus); experiment: Binding affinity to dopamine D4 receptor in NMRI mouse hippocampus dentate gyrus at 20 nmol/L after 30 mins using cresyl violet staining by In vitro autoradiography in presence of 10 uM non-radiolabeled compound; type: tissue-based; conditions: tested as the 18F-labelled form; in short: as §3
[16] = target: T3, D(4) dopamine receptor (Rattus norvegicus); experiment: Binding affinity to dopamine D4 receptor in Wistar rat thalamus at 5 nmol/L measured after 30 mins; conditions: tested as the 18F-labelled form; in short: as §2
[17] = target: T3, D(4) dopamine receptor (Rattus norvegicus); experiment: Binding affinity to dopamine D4 receptor in coliculus of Wistar rat at 5 nmol/L after 30 mins using cresyl violet staining by In vitro autoradiography in presence of 10 uM non-radiolabeled compound; in short: as §2
[18] = target: T3, D(4) dopamine receptor (Rattus norvegicus); experiment: Binding affinity to dopamine D4 receptor in coliculus of Wistar rat at 10 nmol/L after 30 mins using cresyl violet staining by In vitro autoradiography in presence of 10 uM non-radiolabeled compound; conditions: tested as the 18F-labelled form; in short: as §2
[19] = target: T4, D(4) dopamine receptor (Mus musculus); experiment: Binding affinity to dopamine D4 receptor in NMRI mouse hippocampus at 20 nmol/L after 30 mins using cresyl violet staining by In vitro autoradiography in presence of 10 uM non-radiolabeled compound; type: tissue-based; conditions: tested as the 18F-labelled form; in short: as §3
[20] = target: T3, D(4) dopamine receptor (Rattus norvegicus); experiment: Binding affinity to dopamine D4 receptor in Wistar rat frontal cortex at 5 nmol/L after 30 mins using cresyl violet staining by In vitro autoradiography in presence of 10 uM non-radiolabeled compound; type: tissue-based; conditions: tested as the 18F-labelled form; in short: as §2
[21] = target: T4, D(4) dopamine receptor (Mus musculus); experiment: Binding affinity to dopamine D4 receptor in NMRI mouse cortex at 20 nmol/L after 30 mins using cresyl violet staining by In vitro autoradiography in presence of 10 uM non-radiolabeled compound; conditions: tested as the 18F-labelled form; in short: as §3
[22] = target: T3, D(4) dopamine receptor (Rattus norvegicus); experiment: Binding affinity to dopamine D4 receptor in medial nuclei of cerebellum in Wistar rat at 5 nmol/L after 30 mins using cresyl violet staining by In vitro autoradiography in presence of 10 uM non-radiolabeled compound; type: tissue-based; conditions: tested as the 18F-labelled form; in short: as §2
[23] = target: T4, D(4) dopamine receptor (Mus musculus); experiment: Binding affinity to dopamine D4 receptor in NMRI mouse coliculus at 20 nmol/L after 30 mins using cresyl violet staining by In vitro autoradiography in presence of 10 uM non-radiolabeled compound; conditions: tested as the 18F-labelled form; in short: as §3
[24] = target: T3, D(4) dopamine receptor (Rattus norvegicus); experiment: Binding affinity to dopamine D4 receptor in medial nuclei of cerebellum in Wistar rat at 10 nmol/L after 30 mins using cresyl violet staining by In vitro autoradiography in presence of 10 uM non-radiolabeled compound; type: tissue-based; conditions: tested as the 18F-labelled form; in short: as §2
[25] = target: T3, D(4) dopamine receptor (Rattus norvegicus); experiment: Binding affinity to dopamine D4 receptor in Wistar rat brain slices assessed as nonspecific binding at 10 nmol/L measured after 30 mins by In vitro autoradiography presence of nonradioactive ligand; conditions: tested as the 18F-labelled form; in short: as §2

SMILES: COc1cc(CN2CCN(c3ccc4c(c3)OCCO4)CC2)ccc1F
- logD [1]: 2.33
- Ki (D(2) dopamine receptor [2]): 17 µM
- Ki (D(3) dopamine receptor): 5.9 µM
- Ki (D(1A) dopamine receptor): 23 µM
- Ratio Ki (Homo sapiens [3]): 4000
- logP [4]: 2.44
- Activity (CHO10001): Active
- Ratio Ki (Homo sapiens [5]): 1400
- Ki [6]: 5.6 µM
- Ki [7]: 4.2 µM
- Ratio Ki (Homo sapiens [8]): 3800
- Ki (D(4) dopamine receptor): 0.0042 µM
- Ki (D(2) dopamine receptor [9]): 16 µM
- Ki [10]: 3.3 µM

SMILES: Fc1ccc(CN2CCN(c3ccc4c(c3)OCCO4)CC2)cc1
- Ki (D(2) dopamine receptor [2]): 7.6 µM
- Ki (D(3) dopamine receptor): 3.9 µM
- Ki (D(1A) dopamine receptor): 19 µM
- Ratio Ki (Homo sapiens [3]): 6700
- logP [4]: 2.71
- Activity (CHO10001): Active
- Ratio Ki (Homo sapiens [5]): 3600
- Ki [6]: 5.2 µM
- Ki [7]: 7 µM
- Ratio Ki (Homo sapiens [8]): 5000
- Ki (D(4) dopamine receptor): 0.0011 µM
- Ki (D(2) dopamine receptor [9]): 5.7 µM
- Ki [10]: 4 µM

SMILES: Fc1ccc(CN2CCN(c3ccc4c(c3)OCCO4)CC2)cn1
- Activity [11]: Active
- Ki (D(2) dopamine receptor [2]): 29 µM
- Ki (D(3) dopamine receptor): 17 µM
- Activity [12]: Active
- Activity [13]: inactive
- Activity [14]: Active
- Activity [15]: Active
- Ki (D(1A) dopamine receptor): 35 µM
- Activity (CHO10001): Active
- Activity [16]: Active
- Activity ([17]; 10 nmol/L, tested as the 18F-labelled form, in the assay text read “10 nmol/L” for “5 nmol/L”): Active
- Activity [18]: Active
- Activity [19]: Active
- Ki [6]: 21 µM
- Activity [20]: inactive
- Ki [7]: 5.8 µM
- Activity [21]: Active
- Activity [22]: Active
- Ki (D(4) dopamine receptor): 0.015 µM
- Ki (D(2) dopamine receptor [9]): 45 µM
- Ki [10]: 11 µM
- Activity [23]: Active

SMILES: Oc1cc(CN2CCN(c3ccc4c(c3)OCCO4)CC2)ccc1F
- logD [1]: 1.78
- Ki (D(2) dopamine receptor [2]): 9 µM
- Ki (D(3) dopamine receptor): 4.2 µM
- Activity [24]: Active
- Ki (D(1A) dopamine receptor): 15 µM
- Ratio Ki (Homo sapiens [3]): 1300
- logP [4]: 1.7
- Activity (CHO10001): Active
- Ratio Ki (Homo sapiens [5]): 590
- Activity ([17]; 10 nmol/L, in the assay text read “10 nmol/L” for “5 nmol/L”, tested as the 18F-labelled form): Active
- Activity [18]: Active
- Ki [6]: 6.2 µM
- Ki [7]: 2.3 µM
- Ratio Ki (Homo sapiens [8]): 830
- Activity [25]: 33%
- Ki (D(4) dopamine receptor): 0.0073 µM
- Ki (D(2) dopamine receptor [9]): 6.1 µM
- Ki [10]: 3 µM
